Bioassay records from PubChem BioAssay.
Only some compounds are listed: those with a hit (about 2.9% of all), similar ones and a draw of the others.
SENP8 block-1: human SENP8 protease inhibitors, primary screen, biochemical, fluorescence, Nedd8 protein substrate, uHTS; inhibition, % at 20 µM; recombinant SENP8; 0.64% of 360,000 active; Sentrin-specific protease 8 (Homo sapiens), Q96LD8; AID 602440, 2012; in the data active = inhibition mostly above about 40%, no sharp cut-off; inactive = mostly below about 27%
SENP7 inh: SENP7 protease inhibitors, primary screen, biochemical, luminescence, uHTS | AID 434973, 2010 | inhibition, % at 5 µM | 1.5% of 330,000 active | recombinant SENP7, Z-RLRGG-aminoluciferin luminescence, 40 min | Sentrin-specific protease 7 (Homo sapiens), Q9BQF6;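 active = inhibition above about 50% at the single test dose, limit read from the data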;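 also: plate controls were DMSO with enzyme for no effect and no enzyme buffer wells for full effect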
Target sequence (Q9BQF6 706-1050 limits assumed): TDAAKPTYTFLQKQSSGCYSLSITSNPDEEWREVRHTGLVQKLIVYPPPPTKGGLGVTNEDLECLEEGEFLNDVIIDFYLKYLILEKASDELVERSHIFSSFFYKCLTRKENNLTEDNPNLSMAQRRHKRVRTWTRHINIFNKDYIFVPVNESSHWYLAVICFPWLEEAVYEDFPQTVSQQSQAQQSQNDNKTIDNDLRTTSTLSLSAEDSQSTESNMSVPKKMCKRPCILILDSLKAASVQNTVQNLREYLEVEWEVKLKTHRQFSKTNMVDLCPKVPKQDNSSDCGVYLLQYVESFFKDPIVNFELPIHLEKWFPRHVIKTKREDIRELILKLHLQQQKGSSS
HSP90 inh: HSP90 inhibitors, primary screen, cell lysate, luminescence. inhibition, % at 5.6 µM. Rabbit reticulocyte lysate, luciferase refolding luminescence, 3 h. 0.91% of 290,000 active;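 active = inhibition above the screen-wide mean plus 3 SD, computed separately per campaign, cut at about 16% in these data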;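 also: 0% = DMSO wells and 100% = 60 µM geldanamycin wells; inhibitors lower the luminescence because luciferase stays unfolded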
SENP1 inh: human SENP1 catalytic domain inhibitors, primary screen, biochemical, FRET, uHTS. recombinant SENP1 catalytic domain, CyPet-SUMO1-YPet FRET cleavage. inhibition, % at 10 µM. 0.21% of 360,000 active;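 active = inhibition at least 30% at 10 µM, raw YFP signal under a set limit, fluorescence ratio 0.5 to 1.5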;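 also: 0% = enzyme with DMSO and 100% = no enzyme wells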
Target sequence (Q9P0U3 419-644 limits assumed): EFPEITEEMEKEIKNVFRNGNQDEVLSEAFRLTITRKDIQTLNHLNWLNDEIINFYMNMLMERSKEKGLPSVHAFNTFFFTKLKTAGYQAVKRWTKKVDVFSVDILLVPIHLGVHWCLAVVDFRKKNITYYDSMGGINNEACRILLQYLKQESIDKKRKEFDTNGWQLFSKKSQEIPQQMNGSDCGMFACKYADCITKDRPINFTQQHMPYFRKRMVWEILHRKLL
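Assay system – human recombinant His6-tagged SENP1 catalytic domain enzyme · Input – SENP1 enzyme, 20 pM final · Buffer or medium – Tris pH 8 buffer plus EDTA, NaCl, BME, BSA, NP40, catalase · Schedule – 50 min reaction at room temperature · Technique – FRET read of cyan and yellow fluorescence · Control set – no-enzyme wells low, DMSO-plus-enzyme wells high control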
SENP6 inh: SENP6 protease inhibitors, primary screen, biochemical, luminescence, uHTS; 1.8% of 330,000 active; Recombinant SENP6 catalytic domain, aminoluciferin luminescence; inhibition, % at 10 µM;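 active = inhibition above about 50% at the single tested dose, limit read from the data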;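 also: plate controls were DMSO wells with enzyme for no effect and DMSO wells lacking enzyme for full effect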
SENP8 block-2: SENP8 protease inhibitors, primary screen, biochemical, luminescence | 1.2% of 330,000 active | inhibition, % at 10 µM | Sentrin-specific protease 8 (Homo sapiens), Q96LD8 | purified SENP8, Z-RLRGG-aminoluciferin cleavage; in the data active = inhibition above about 50%
SENP8 inh conf: human SENP8 protease inhibitors, confirmation, biochemical, Nedd8 protein substrate, single concentration. shares compounds with SENP8 block-1. purified SENP8, Nedd8-AMC/pro-Nedd8 cleavage fluorescence, 30 min. inhibition, % at 25 µM. 15% of 1,400 active. AID 624319, 2012; in the data active = inhibition mostly above about 39%, no sharp cut-off; inactive = mostly below about 34%
* hit, by the source's call; . = no result shown; ! = not active in a repeat.

SMILES | SENP8 block-1 | SENP7 inh | HSP90 inh | SENP1 inh | SENP6 inh | SENP8 block-2 | SENP8 inh conf
C(=N\N(c1ccccc1)c1ccccc1)/c1ccc2c(c1)OCO2 | 5.9 | 4.3 | -0.8 | 2.2 | -3.7 | -2.0 | .
CC1CN=C(NC(=O)c2cccc([N+](=O)[O-])c2)S1 (stereo not given) | 19.5 | 18.1 | 10.5 | 0.9 | 24.3 | 0.7 | .
O=C(N/N=C/c1ccc(Cl)cc1)c1n[nH]c2c1CCCC2 | 3.7 | -4.8 | 2.3 | 0.9 | -7.9 | -7.7 | .
CCOC(=O)C1=C(C)NC(=O)NC1c1ccc(OC)c(Cl)c1 (stereo not given) | 9.2 | -5.3 | 4.9 | 0.8 | -16.3 | -8.3 | .
COc1ccc(C(=O)/C=C/c2ccc(C)cc2)c(OC(=O)c2ccc([N+](=O)[O-])cc2)c1 | 42.6* | -11.9 | -2.6 | 1.5 | 27.4 | 10.2 | -1.4
O=C(Nc1ccccc1N1CCCC1)c1ccc([N+](=O)[O-])o1 | 40.1* | 14.1 | -0.6 | 0.5 | 21.7 | -3.1 | 54.1*
CCOc1ccccc1Nc1nc(-c2cccnc2)cs1 | 11.7 | 3.9 | -2.5 | 2.8 | -7.1 | -12.5 | .
O=C(C[n+]1cc(-c2ccccc2)n2c1CCCCC2)c1ccc(Br)cc1 | 45.5* | 6.3 | 3.4 | -1.3 | -16.1 | -4.3 | 9.5
COc1ccc(C(=O)/C=C(\C)Nc2ccc3c(c2)OCO3)cc1 | 41.4* | 1.3 | 0.4 | -5.2 | 12.5 | -2.7 | 2.5
CC[C@H](CO)Oc1cc(NCc2cccc(N)c2)c2ncn(C(C)C)c2c1 | 55.7* | . | . | -42.2 | . | . | 86.8*
CC1(C)C=C2C(=NN(c3ccccc3)C(N)=C2C#N)CO1 | 53.5* | 9.5 | -0.7 | -14.8 | 23.8 | 36.3 | 97.0*
COc1ccc(CNC(=O)c2ccc(-c3c(C)noc3C)c3ccoc23)cc1OC | 7.2 | . | . | -0.4 | . | . | .
O=C1Nc2ccccc2N(O)N1c1cc(-c2ccccc2Cl)no1 | 27.3 | 9.1 | 8.1 | 2.2 | -47.3 | -9.2 | .
N#CCCN(CCCN1CCOCC1)CN1C(=O)c2ccccc2C1=O | 9.6 | . | . | 1.7 | . | . | .
O=C(O)c1cc([N+](=O)[O-])ccc1N1CCCCC1 | 41.5* | -5.1 | 0.1 | 3.2 | -13.3 | -7.7 | 16.4
O=[N+]([O-])c1cc(-n2cccc2)ccc1N1CCOCC1 | 41.8* | 9.4 | -0.3 | 12.5 | 11.3 | 5.9 | 7.5
CCOC(=O)c1sc(Nc2ccc(Br)cc2)nc1C | -392.3 | -2.6 | -1.8 | -0.1 | -28.6 | -5.2 | .
O=C1CC(SC(=S)C2CCCC2=O)C(=O)N1 (stereo not given) | 40.6* | . | . | 14.6 | . | . | 26.5
Clc1cccc(Cl)c1-c1noc(CN2CCOCC2)n1 | 2.5 | 8.3 | 0.0 | 1.3 | -12.7 | -3.2 | .
CCc1ccc(N2C(=O)C(Cl)=C(N3CCCCCC3)C2=O)cc1 | 20.7 | 3.5 | 2.7 | 25.4 | 21.3 | -2.9 | .
O=C(N/N=C/c1cc([N+](=O)[O-])ccc1Cl)c1cc(-c2ccccc2)nc2ccccc12 | 41.4* | -4.0 | -1.1 | 0.9 | -21.5 | -4.4 | -4.5
COC(=O)[C@@]12C[C@@H](CC(=O)NCC3CCCCC3)C(=O)N(Cc3cccc4ccccc34)C1=CCC(C)(C)C2 | 24.5 | . | . | 0.2 | . | . | .
Cc1cc(C(=O)N/N=C/c2ccc([N+](=O)[O-])s2)c2ccccc2n1 | 46.3* | 0.1 | -2.9 | -6.1 | 31.9 | 8.0 | 28.5
Cc1nc2c3cc(F)ccc3n(Cc3ccc(F)cc3)c2s1 | -9.7 | -1.4 | 0.6 | -21.2 | 9.3 | -3.3 | .
CC(C)C(C(=O)NC1CCCC1)N(CC1CCCO1)C(=O)CNS(=O)(=O)c1ccccc1 (stereo not given) | -1.1 | 3.3 | 0.2 | 0.2 | -0.6 | 8.4 | .
SMILES | SENP8 block-1 | SENP7 inh | HSP90 inh | SENP1 inh | SENP6 inh | SENP8 block-2 | SENP8 inh conf
CC1CCN(c2cc(N3CCOCC3)c([N+](=O)[O-])cc2F)CC1 | 41.3* | 0.9 | 0.4 | 9.9 | -24.2 | -0.2 | 23.0
O=C(COc1ccccc1)Nc1nc2cc3c(cc2s1)OCO3 | 2.3 | -0.2 | 0.8 | 0.4 | 0.2 | -1.8 | .
O=C(O)c1ccccc1/C=N/NC(=S)NC1CCCCC1 | 46.4* | 6.7 | 5.7 | 0.5 | 1.9 | 8.0 | 0.8
C/C(=N/O)c1ccccn1 | 50.9* | 2.5 | 2.8 | 1.1 | -7.7 | -3.5 | 5.4
O=C(c1cccc(COCC(F)(F)C(F)F)c1)N1CCN(c2ccccc2)CC1 | 16.7 | -9.1 | -0.3 | 0.0 | -10.2 | -13.7 | .
CC(=O)Nc1ccc(C(=O)OCC(=O)NC2CCCCCC2)cc1 | 2.8 | . | . | 2.0 | . | . | .
CCOC(=O)Oc1ccc(C(=O)OCCCN(C)C)cc1OC | 18.3 | -6.7 | 0.4 | 3.7 | -19.5 | -8.0 | .
CCC(=O)N(CCC(Cc1ccccc1)c1ccc2c(c1)OCO2)Cc1ccccc1F (stereo not given) | 40.1* | 2.3 | 0.5 | 1.8 | 7.0 | 8.0 | 13.6
OCC1OC(n2cnc3c(NCc4ccccc4O)ncnc32)C(O)C1O (stereo not given) | 10.6 | . | . | 1.9 | . | . | .
C/C(=N\NC(=O)c1cccc(Br)c1)c1ccccn1 | 18.7 | -1.5 | 5.1 | 0.5 | -14.5 | -4.2 | .
COc1ccc(C(CNC(=O)C(CC(C)C)NS(=O)(=O)c2ccc(C)cc2)N2CCOCC2)cc1 (stereo not given) | 0.9 | -1.9 | . | -0.5 | -7.2 | -0.9 | .
CCCC(=O)OCCNc1cc(SCc2ccco2)c2nonc2c1[N+](=O)[O-] | 61.5* | 17.6 | -2.5 | -15.4 | 32.1 | 25.9 | 5.8
COc1ccc(C(=O)OCCCN(C)C)cc1OC | 41.2* | 8.2 | -3.3 | -0.3 | 7.6 | 1.8 | -7.3
Cc1ccccc1-c1cnc(C(O)c2ccc(-c3ccccc3)cc2)[nH]1 (stereo not given) | 40.7* | . | . | 1.1 | . | . | 19.6
C=CCNC(=O)C(=O)c1cccn1-c1ccsc1C(=O)OC | 20.2 | 1.3 | 1.8 | 4.4 | -7.7 | -4.2 | .
COC(=O)CNC(=O)c1ccccc1 | 50.8* | 6.6 | . | 2.1 | 4.5 | 0.9 | 5.4
O=C(Cn1cc(C(=O)c2ccco2)c2ccccc21)NCc1ccco1 | -74.1 | 1.9 | -0.6 | -3.1 | -5.3 | -0.3 | .
COC(=O)c1ccc(COc2ccccc2/C=N/Nc2cccc(C(=O)O)c2)cc1 | -15.0 | . | 6.2 | -2.4 | . | . | .
CN1CCC(N(C)S(=O)(=O)c2ccc(NC(=O)COc3ccc(F)cc3Cl)cc2)CC1 | -3.0 | 2.8 | 5.7 | -2.5 | -9.8 | -4.1 | .
CCCC(=O)N1CCN(c2ccc(NC(=O)c3ccc([N+](=O)[O-])o3)cc2)CC1 | 54.1* | . | -1.0 | 0.5 | . | . | 45.9
